Bioassay records deposited in PubChem BioAssay by Broad Institute.
SIRT5 block: inhibitors of human sirtuin-5 desuccinylase | Q9NXA8 | Purified SirT5, succinyl-peptide AMC, trypsin-coupled fluorescence | inhibition, % at 15 µM | 330,000 tested, 1.1% active; in the data active = inhibition above about 15%
Target sequence (Q9NXA8 whole entry, looked up): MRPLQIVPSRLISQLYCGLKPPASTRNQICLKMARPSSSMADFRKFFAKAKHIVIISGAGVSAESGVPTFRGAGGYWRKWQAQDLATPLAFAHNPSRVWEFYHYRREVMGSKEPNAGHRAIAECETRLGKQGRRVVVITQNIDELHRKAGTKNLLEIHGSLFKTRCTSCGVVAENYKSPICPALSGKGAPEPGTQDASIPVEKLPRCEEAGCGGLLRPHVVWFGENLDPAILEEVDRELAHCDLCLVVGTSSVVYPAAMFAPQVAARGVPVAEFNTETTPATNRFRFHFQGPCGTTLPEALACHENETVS
Ecoli rRNA inh: inhibitors of bacterial rRNA selective over humanized ribosomes | E. coli WT GFP vs humanized-ribosome RFP mutants, fluorescence, 24 h; active compounds read low; DMSO median 0, no signal -100 | GFP signal change (wild-type ribosome), % (concentration not given with the values) | 350,000 tested, 1.6% active;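 active = significant combined selectivity score with lowered wild-type GFP, culture density cut under 30%, mutant RFP and density less affected; inactive = any of these conditions unmet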
S100A4 MyoIIA: inhibitors of human S100A4 binding to myosin IIA peptide; P26447; S100A4/TAMRA-MyoIIA peptide fluorescence polarization; inhibition, % at 10.7 µM; 360,000 tested, 0.14% active;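 active = mean inhibition of at least 70% across replicates, with every replicate also reaching that level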
Target sequence (P26447 whole entry, looked up): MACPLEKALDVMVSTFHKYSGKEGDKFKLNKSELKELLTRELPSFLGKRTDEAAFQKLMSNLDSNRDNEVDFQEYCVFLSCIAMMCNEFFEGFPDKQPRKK
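incubation = readout 5 min after mixing, signal stable up to 60 min | system = S100A4 monomer protein | buffer or medium = HEPES pH 7.2 with CaCl2, KCl, NaCl, DTT, Triton | benchmarks = neutral control DMSO, positive control TFP | also added = fluorescent myosin IIA peptide, 5 nM | compound dosing = one concentration per compound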
AF4-AF9 inh: blocks AF4 peptide binding to human AF9 | P42568 | AlphaScreen, biotin-AF4 peptide binding to FLAG-AF9 | inhibition, % at 10 µM | 350,000 tested, 0.47% active | AID 651704;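 active = every replicate reaching a set inhibition limit, whatever the replicate mean, cut at about 25% in these data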
ERAP1 HTS inh: inhibitors of human ERAP1 aminopeptidase; AID 652197; inhibition, % at 10.7 µM; 340,000 tested, 0.15% active; recombinant ERAP1, Leu-AMC fluorescence, 60 min; Q9NZ08;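 active = mean replicate inhibition of at least 30%, or all replicates individually reaching that 30% level; inactive = mean below 30% and not every replicate reaching it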
E-selectin induc: induces E-selectin expression in human endothelial cells | P16581 | HUVEC E-selectin immunofluorescence imaging; normalized: neutral wells 0, TNF-alpha wells 100 | activation, % at 7.58 µM | 260,000 tested, 0.37% active;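 active = mean E-selectin-positive cell signal at least 10% of the positive control, reached in at least 60% of replicates, without over 20% cell loss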
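Material: HUVEC primary endothelial cells; Amount: 3,000 cells per well; Dosing: single concentration; Medium: EGM-2 growth medium on 0.1% gelatin-coated wells; Read-out basis: percent E-selectin-positive cells; Signal: immunofluorescence imaging; Control set: TNF-alpha, DMSO.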
Each line names hits and unclear results; the compound was inactive in the other large screens. Compounds with a hit are over-represented: about 3.4% of the library has one in this group of screens.

C[C@H](CO)N1C[C@H](C)[C@@H](CN(C)S(=O)(=O)c2cccs2)Oc2ccc(NS(=O)(=O)c3ccc(Cl)cc3)cc2CC1=O	E-selectin induc 98
COc1ccc(-c2[nH]ncc2CN(CCO)CC23CC4CC(CC(C4)C2)C3)c(OC)c1	SIRT5 block 24
O=C(/C=C1\OCc2cc(OCc3ccccc3)ccc21)OCc1ccccc1	none (no result: AF4-AF9 inh)
NC(=O)c1ccc(C(F)(F)F)cn1	SIRT5 block 32
Cc1cccc(NC(=O)CN(C)S(=O)(=O)c2cccc3cccnc23)c1	none (no result: SIRT5 block, ERAP1 HTS inh, E-selectin induc)
Cc1cccc(CCNS(=O)(=O)c2ccc3c(c2)NC(=O)CS3)c1	Ecoli rRNA inh -34.6
CCCNC(=O)Nc1ccc2c(c1)OC[C@H](C)N(S(C)(=O)=O)C[C@@H](C)[C@@H](OC)CN(C)C2=O	SIRT5 block 15
O=C(Cc1cccc2ccccc12)OCn1nnc2ccccc2c1=O	Ecoli rRNA inh -18
C#CCOCCOCCOCCNc1nc(N2CCN(C(=O)[C@H]([C@@H](C)CC)n3cc(CCCN=C(N)N)nn3)CC2)nc(N2CCN(C(=O)[C@H](Cc3ccc(O)cc3)n3cc(CCO)nn3)CC2)n1	AF4-AF9 inh 30.9
Cc1ccc(S(=O)(=O)Nc2ccc3c(c2)C(=O)N([C@@H](C)CO)C[C@H](C)[C@@H](CN(C)S(=O)(=O)c2ccc(Cl)cc2)OCCCC[C@H](C)O3)cc1	none (no result: SIRT5 block, S100A4 MyoIIA, AF4-AF9 inh, ERAP1 HTS inh)
CN(C)c1ccc(C(C(=O)NCC2CCCO2)N(C(=O)c2snc(C(N)=O)c2N)c2ccc3c(c2)OCO3)cc1 (centres undefined)	none (no result: E-selectin induc)
CN(C)C(=O)c1ccc(-c2ccc([C@@H]3[C@H](CO)N4C(=O)CN(C(=O)C5CCCCC5)C[C@@H]34)cc2)cc1	none
Cc1cccc(-c2ccc([C@H]3[C@@H](CO)N4C(=O)CN(S(=O)(=O)c5cccc(F)c5)C[C@@H]34)cc2)c1	SIRT5 block 17
Cc1ccc(C(=O)N/N=C/c2ccc(OC(=O)c3ccccc3Cl)cc2)cn1	none
O=C(NCc1cccnc1)c1ccc(COc2ccc3c(c2)CCC3)o1	Ecoli rRNA inh -21 (no result: E-selectin induc)
O=C(CSc1nnc(-c2c[nH]c3ccccc23)o1)N1c2ccccc2CCc2ccccc21	none (no result: E-selectin induc)
C[C@H](CO)N1C[C@H](C)[C@@H](CN(C)C(=O)c2ccc(F)cc2)OCc2ccccc2-c2ccccc2C1=O	none
COc1ccc2c3c([nH]c2c1)[C@H](CO)N(CC1CC1)CC31CN(C(=O)c2ccccc2F)C1	none (no result: SIRT5 block, S100A4 MyoIIA, ERAP1 HTS inh)
C[C@H]1CN([C@@H](C)CO)C(=O)c2cc(NC(=O)NC3CCCCC3)ccc2O[C@@H]1CN(C)S(=O)(=O)c1ccc(Cl)cc1	E-selectin induc 449.2
COc1ccc(NC(=O)Nc2ccc3c(c2)CC(=O)N([C@@H](C)CO)C[C@@H](C)[C@H](CN(C)S(=O)(=O)c2cn(C)cn2)O3)cc1	none (no result: E-selectin induc)
COc1ccc(S(=O)(=O)N(C)C[C@H]2Oc3ccc(NC(=O)NC4CCCCC4)cc3C(=O)N([C@@H](C)CO)C[C@H]2C)cc1	none
C[C@@H]1CN([C@@H](C)CO)C(=O)c2cc(NC(=O)Cc3ccccc3)ccc2O[C@@H](C)CCCCO[C@@H]1CN(C)C(=O)Cc1ccccc1	none
N#CC1(NC(=O)CN2C(=O)c3ccccc3C2=O)CCCCC1	E-selectin induc 49.9
CCCc1ccc(OCc2ccc(C(=O)OC)o2)c(OC)c1	Ecoli rRNA inh -19 (no result: E-selectin induc)
CC[N+](CC)(CC#Cc1ccccc1)CC(=O)c1ccc(Cl)cc1	Ecoli rRNA inh -23.0
COc1ccccc1-n1cnc2cc(NCc3ccccc3O)ccc21	Ecoli rRNA inh -18
C[C@H]1CN(C)C(=O)c2cccc(N(S(C)(=O)=O)S(C)(=O)=O)c2O[C@H]1CN(C)C(=O)OC(C)(C)C	none (no result: SIRT5 block, S100A4 MyoIIA, AF4-AF9 inh, ERAP1 HTS inh, E-selectin induc)
C[C@@H]1CN([C@H](C)CO)C(=O)c2cc(C#CCc3ccccc3)cnc2O[C@H]1CN(C)C(=O)Cc1cccnc1	none
O=C(NCC[C@@H]1CC[C@@H](NC(=O)Nc2cc(F)ccc2F)[C@@H](CO)O1)Nc1ccc(F)cc1	none
CC1(C)C2CCC(C2)C1(C)N=C1OC(CCl)CS1 (centres undefined)	Ecoli rRNA inh -21.9 (no result: AF4-AF9 inh, E-selectin induc)
CCOc1cccc(/C=C/c2ccc3cccc(O)c3n2)c1O	none (no result: E-selectin induc)
c1ccc(C(c2ccccc2)c2nc(-c3cccnc3)no2)cc1	Ecoli rRNA inh -39 (no result: E-selectin induc)
CC(=O)c1cccc(NC(=O)Cn2cnc(S(=O)(=O)N3CCCCC3)c2)c1	none
COc1ccc(S(=O)(=O)N(C)C[C@@H]2OCc3ccccc3-c3c(n(C)c4ccccc34)C(=O)N([C@@H](C)CO)C[C@H]2C)cc1	none
COc1cccc(NC(=O)CN2C(=O)NC3(CCc4ccccc43)C2=O)c1 (centres undefined)	none (no result: E-selectin induc)
COC(=O)c1cc(C(=O)c2c(C)cc3ccccn23)cc([N+](=O)[O-])c1	Ecoli rRNA inh -22
O=C1N[C@H](Cc2ccccc2)COC(=O)[C@H](Cc2ccc(F)cc2)C/C=C\C[C@H]1CC(=O)N(CCO)Cc1ccccc1	none
C[C@@H](NC(=O)C[C@H]1CC[C@@H]2[C@H](COC[C@H](O)CN2C(=O)Nc2cccc(Cl)c2)O1)c1ccccc1	none
O=C(C1CCOCC1)N1C[C@@H]2[C@H](c3ccccc31)[C@@H](CO)N2C(=O)Cc1ccccc1	none
Fc1cccc(Nc2ncnc3sccc23)c1	none
Cn1nc(C(F)(F)F)c(-c2cccc(C(F)(F)F)c2)c1NC(=O)CSCC(=O)O	none (no result: AF4-AF9 inh, E-selectin induc)
c1cncc(C(c2nnnn2C2CCCCC2)N2CCCCC2)c1 (centres undefined)	Ecoli rRNA inh -20
Cc1ccc(C)c(NC(=O)c2cc[n+](C)cc2)c1	ERAP1 HTS inh 87 (no result: E-selectin induc)
CCC(=O)NCCc1cc2ccc(C)cc2[nH]c1=O	none (no result: SIRT5 block)
CCOC(=O)c1c(C)[nH]c(C(=O)Nc2ccc(NC(C)=O)cc2)c1C	Ecoli rRNA inh -27
COc1cc(CC(=O)OCn2nnc3ccccc3c2=O)cc(OC)c1OC	none (no result: E-selectin induc)
CCN(Cc1ccc(OC)c(F)c1)C(=O)CCl	none
O=c1c2ccccc2c(C=NCCCN2CCOCC2)c(O)n1Cc1ccc2c(c1)OCO2	Ecoli rRNA inh -29
